# Measured values reported in ChEMBL document CHEMBL1148614, “Synthesis and evaluation of 2-anilino-3-phenylsulfonyl-6-methylpyridines as corticotropin-releasing factor1 receptor ligands” (Bioorg Med Chem Lett, 2006).
# pKi: −log10 of the molar value.
# Experiments:
# [1] = biological target: T1, Corticotropin-releasing factor receptor 1 (Rattus norvegicus, UniProt P35353); assay: Displacement of [125I]Tyr-o-CRF from CRF1 receptor in rat frontal cortex homogenates; format: tissue-based
# T1 sequence (P35353 whole entry): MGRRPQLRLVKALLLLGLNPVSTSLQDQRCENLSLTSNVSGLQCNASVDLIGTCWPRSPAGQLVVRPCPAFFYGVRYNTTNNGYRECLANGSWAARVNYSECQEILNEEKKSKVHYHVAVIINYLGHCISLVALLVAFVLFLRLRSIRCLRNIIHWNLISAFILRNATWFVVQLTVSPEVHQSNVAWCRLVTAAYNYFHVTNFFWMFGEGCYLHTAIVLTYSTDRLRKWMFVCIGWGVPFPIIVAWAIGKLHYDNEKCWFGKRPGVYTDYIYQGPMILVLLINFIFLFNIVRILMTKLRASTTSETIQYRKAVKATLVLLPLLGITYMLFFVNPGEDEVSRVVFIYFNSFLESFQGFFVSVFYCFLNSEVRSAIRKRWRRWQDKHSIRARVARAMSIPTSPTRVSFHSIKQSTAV
# [2] = Bioavailability in Sprague-Dawley rat at 2.0 mg/kg, po; format: ADME, organism-based; conditions: in vivo
# How it was run: (§1)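 Cassette dosing in Sprague–Dawley rats (n = 3 per route). Oral dose 2 mg/kg, with plasma sampled at 0, 0.5, 1, 2, 4, 6, 8 and 24 h. Plasma drug levels measured by LC/MS/MS.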
# [3] = AUC in Sprague-Dawley rat at 2.0 mg/kg, po; format: ADME, organism-based; set-up: dose 2 mg/kg, route oral; conditions: plasma; how it was run: as §1
# [4] = Half life in Sprague-Dawley rat at 0.5 mg/kg, iv; format: ADME, organism-based; set-up: dose 0.5 mg/kg, route intravenous; conditions: in vivo
# [5] = Clearance in Sprague-Dawley rat at 0.5 mg/kg, iv; format: ADME, organism-based; set-up: dose 0.5 mg/kg, route intravenous; conditions: in vivo
# Rattus norvegicus = assay: Volume of distribution in Sprague-Dawley rat at 0.5 mg/kg, iv; format: ADME, organism-based; set-up: dose 0.5 mg/kg, route intravenous; conditions: in vivo
# [6] = Cmax in Sprague-Dawley rat at 2.0 mg/kg, po; format: ADME, organism-based; set-up: dose 2 mg/kg, route oral; conditions: in vivo; how it was run: as §1
SMILES,pKi [1],also measured
COc1cccc(S(=O)(=O)c2ccc(C)nc2Nc2c(C)cc(C)cc2C)c1,6.60,–
Cc1cc(C)c(Nc2nc(C)ccc2S(=O)(=O)c2cccc(OCc3ccccc3)c2)c(C)c1,6.88,–
COc1cc(COc2ccc(S(=O)(=O)c3ccc(C)nc3Nc3c(C)cc(C)cc3C)cc2)cc(OC)c1,7.47,–
Cc1cc(C)c(Nc2nc(C)ccc2S(=O)(=O)c2ccc(OC(F)(F)F)cc2)c(C)c1,6.57,–
Cc1cc(C)c(Nc2nc(C)ccc2S(=O)(=O)c2ccc(OCCCCC#N)cc2)c(C)c1,6.40,–
Cc1cc(C)c(Nc2nc(C)ccc2S(=O)(=O)c2ccc(CO)cc2)c(C)c1,5.97,–
Cc1ccc(S(=O)(=O)c2c(C)cc(C)nc2Nc2c(C)cc(C)cc2C)cc1,5.75,–
COc1ccc(S(=O)(=O)c2ccc(C)nc2Nc2c(C)cc(C)cc2C)cc1,6.70,–
C=CCOc1ccc(S(=O)(=O)c2ccc(C)nc2Nc2c(C)cc(C)cc2C)cc1,6.92,–
Cc1cccc(S(=O)(=O)c2c(C)cc(C)nc2Nc2c(C)cc(C)cc2C)c1,5.29,–
CCc1ccc(S(=O)(=O)c2ccc(C)nc2Nc2c(C)cc(C)cc2C)cc1,7.28,bioavailability [2]: 35%; AUC [3]: 0.347 µM·h; half-life [4]: 306 min; clearance [5]: 86.7 mL/min/kg; Vss (Rattus norvegicus): 25 L/kg; Cmax [6]: 72 nM
Cc1cc(C)c(Nc2nc(C)ccc2S(=O)(=O)c2ccc(OCc3cccc(C#N)c3)cc2)c(C)c1,7.12,–
COc1cccc(COc2ccc(S(=O)(=O)c3ccc(C)nc3Nc3c(C)cc(C)cc3C)cc2)c1,7.24,–
Cc1cc(C)c(Nc2nc(C)ccc2S(=O)(=O)c2ccc(OCc3ccc(C#N)cc3)cc2)c(C)c1,6.80,–
Cc1ccc(S(=O)(=O)c2ccc(C)nc2Nc2c(C)cc(C)cc2C)cc1,6.84,–
Cc1cc(C)c(Nc2nc(C)ccc2S(=O)(=O)Cc2ccc(Cl)cc2)c(C)c1,6.07,–
Cc1cc(C)c(Nc2nc(C)cc(C)c2S(=O)(=O)c2ccccc2C)c(C)c1,< 5.00,–
Cc1cc(C)c(Nc2nc(C)ccc2S(=O)(=O)c2ccc(OCCCC#N)cc2)c(C)c1,6.20,–
COc1ccccc1COc1ccc(S(=O)(=O)c2ccc(C)nc2Nc2c(C)cc(C)cc2C)cc1,7.77,bioavailability [2]: 16%; AUC [3]: 0.176 µM·h; half-life [4]: 210 min; clearance [5]: 58.3 mL/min/kg; Vss (Rattus norvegicus): 8 L/kg; Cmax [6]: 48 nM
Cc1cc(C)c(Nc2nc(C)cc(C)c2S(=O)(=O)c2ccccc2)c(C)c1,< 5.00,–
Cc1ccc(S(=O)(=O)c2ccc(Nc3c(C)cc(C)cc3C)nc2C)cc1,< 5.00,–
Cc1cc(C)c(Nc2nc(C)ccc2S(=O)(=O)c2ccc(OCc3ccccn3)cc2)c(C)c1,6.60,–
Cc1cc(C)c(Nc2nc(C)ccc2S(=O)(=O)c2ccc(OCc3ccccc3)cc2)c(C)c1,7.49,bioavailability [2]: 18%; AUC [3]: 0.167 µM·h; half-life [4]: 180 min; clearance [5]: 78.3 mL/min/kg; Vss (Rattus norvegicus): 10 L/kg; Cmax [6]: 42 nM
COC(=O)c1cccc(COc2ccc(S(=O)(=O)c3ccc(C)nc3Nc3c(C)cc(C)cc3C)cc2)c1,7.31,–
